Compound activity deposited in PubChem by Sanford-Burnham Center for Chemical Genomics.
The list is not random: actives were taken first. Their share in the collection is about 1.5%.
CCR6 antag: blocks CCL20-driven beta-arrestin recruitment at human CCR6; P51684; CHO-K1 CCR6 PathHunter beta-arrestin, luminescence, CCL20-stimulated; inhibition, % at 20 µM; actives 0.49% (n = 340,000); AID 493098;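 active = compounds whose inhibition of the agonist-driven luminescence signal at 20 µM reaches about 50%, limit read from the data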;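 also: cells stimulated with CCL20 at 14 nM final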
CXCR6 inh: inhibitors of human CXCR6 receptor. CHO-K1 PathHunter CXCR6 beta-arrestin, luminescence. O00574. actives 0.36% (n = 360,000). inhibition, % at 20 µM; in the data active = inhibition above about 34%, passing the limit was not always enough;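 also: antagonist mode with CXCL16 agonist at 10 nM final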
APJ agonist: activates the human apelin receptor APJ | P35414 | CHO-K1 APJ PathHunter beta-arrestin, luminescence; 0% DMSO wells, 100% apelin | activation, % at 20 µM | actives 0.11% (n = 330,000) | AID 2520;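 active = activation more than six SD over the plate average, tested at 20 µM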
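Test system: CHO-K1 APJ beta-arrestin complementation cell line. Amount: cell density 1000 per well. Controls: DMSO negative, 10 nM Apelin-13 positive. Signal: luminescent beta-gal fragment complementation, chemiluminescent substrate. Read-out basis: agonist-driven arrestin binding to APJ. Timing: compound stimulation 90 min at 25 °C, detection 60 min.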
APJ antagonist: antagonists of human APJ apelin receptor; P35414; CHO-K1 APJ beta-arrestin complementation, luminescence; inhibition, % at 20 µM; actives 0.32% (n = 330,000); AID 2521;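 active = inhibition above about 40% at 20 µM, limit read from the data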;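 also: cells challenged with 10 nM apelin-13 agonist together with compound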
EBI2 block: blocks human EBI2 receptor beta-arrestin signaling | EBI2 beta-arrestin recruitment, luminescence, 7a,25-OHC stimulated | inhibition, % at 5 µM | actives 0.81% (n = 360,000) | AID 651636; in the data active = inhibition above about 38%;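 also: enzyme fragment complementation signal reports receptor beta-arrestin coupling in cells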
Target sequence (P32249 whole entry, looked up, the tested form may be a part): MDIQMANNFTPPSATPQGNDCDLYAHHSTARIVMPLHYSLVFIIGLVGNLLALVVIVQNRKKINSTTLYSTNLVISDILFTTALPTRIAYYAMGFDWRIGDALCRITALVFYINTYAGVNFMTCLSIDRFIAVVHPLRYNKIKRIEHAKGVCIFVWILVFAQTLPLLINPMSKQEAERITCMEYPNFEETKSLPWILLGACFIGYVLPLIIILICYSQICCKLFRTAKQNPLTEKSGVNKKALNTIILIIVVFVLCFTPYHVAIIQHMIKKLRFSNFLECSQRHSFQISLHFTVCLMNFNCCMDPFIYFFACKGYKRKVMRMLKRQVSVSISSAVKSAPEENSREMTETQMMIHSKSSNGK
A number is an active result; – = inactive; · = no result shown.

SMILES	CCR6 antag	CXCR6 inh	APJ agonist	APJ antagonist	EBI2 block
O=C1Nc2ccccc2C1=Nc1ccc(Cl)cc1	64.9	–	·	·	–
CS(=O)(=O)N(CC(=O)N1CCOCC1)c1cc(C(F)(F)F)ccc1Cl	–	–	–	–	–
CN(Cc1ccccc1)C(=O)CN1CCN(S(=O)(=O)c2ccccc2F)CC1	·	–	·	·	–
Cc1cccc(Cn2c(=O)n(Cc3ccco3)c(=O)c3ccccc32)c1	–	–	–	–	61
Cc1[nH]n(-c2ccccc2)c(=O)c1/C=N/N1C(=O)c2ccc3c4c(ccc(c24)C1=O)CC3	·	38	–	–	–
Cc1cc(C)c2cccc(NC(=S)NC(=O)c3ccccc3)c2n1	69	–	–	–	–
Cc1ccc(Cl)c2c1=NC(=O)C=2c1[nH]c(=S)[nH]c1O	–	–	–	41.0	–
COc1ccccc1N1C(=O)C=C(Sc2nc(C)cc(C)n2)C1=O	94	–	–	–	–
Cc1ccc(-n2c(SCC(=O)Nc3ccc(C(=O)O)cc3)nnc2-c2ccncc2)cc1	–	–	–	–	–
O=C(Nc1ccc(O)cc1)c1ccc2c(c1)C(=O)N(Cc1cccnc1)C2=O	–	–	–	–	–
O=C(Nc1ccc(Cl)cc1Cl)c1cccc(N2C(=O)C=CC2=O)c1	–	105.3	–	–	–
COc1ccc([C@H]2CC(=O)C=C(c3cccc(C(C)C)c3)C2)cc1	–	–	–	–	–
O=[N+]([O-])c1cccc(C=NNc2ccc3ccccc3n2)c1O	60	37	·	·	–
COc1cc(/C=N/N=C2/C(=O)Nc3ccccc32)cc(OC)c1O	60.8	–	–	–	–
COc1cccc(OCCNC(=O)c2cc([N+](=O)[O-])cc([N+](=O)[O-])c2)c1	–	–	–	–	–
COc1ccc(C(=O)/C=C/C(=O)N(CC(=O)NC2CCCCC2)Cc2ccccc2)c(O)c1	97.4	71.0	·	·	–
COc1ccc([C@H]2CC(=O)C=C(c3ccc4c(c3)OCO4)C2)cc1	–	–	–	–	–
CSc1ccc(OC2(C)CCN(Cc3ccc(C(C)C)cc3)C2)cc1 (stereo not given)	·	–	·	·	–
Cc1ccc(Cl)cc1N1CCN(C(=O)c2cc3c(=O)n(C)c4ccccc4c3n2C)CC1	–	–	13.3	–	–
CC1CCc2c(sc3ncnc(NCc4cccnc4)c23)C1 (stereo not given)	–	–	–	–	–
Cc1cc(C)cc(CC(=O)N2CCC2(C)C(=O)NS(=O)(=O)c2cc(C)ccc2F)c1 (stereo not given)	·	–	·	·	–
Cc1ccc(S(=O)(=O)N2CCCCC2)cc1C(=O)N(CCc1ccccc1)Cc1ccccc1	–	–	–	–	–
Cc1nc2scc(-c3ccccc3)c2c(=O)n1N=C1C=CC(=O)C=C1	99	·	–	–	·
COc1ccc(/C=C/c2nc3ccccc3n2Cc2ccccc2OC)cc1	–	–	–	–	55
CN(Cc1ccccc1)C(=O)COC(=O)COc1ccc(Cl)cc1	–	–	–	–	–
SMILES	CCR6 antag	CXCR6 inh	APJ agonist	APJ antagonist	EBI2 block
O=[N+]([O-])c1cccc(/C=N\N=C2c3ccccc3-c3ccccc32)c1O	69.3	43.4	–	54.2	–
CCOC(=O)[C@]12CCCC=C1N(CCC1=CCCCC1)C(=O)[C@H](CC(=O)NCc1cccc3ccccc13)C2	·	·	·	·	–
Cc1nn(-c2ccccn2)c2c1C(c1ccccc1Cl)C1=C(N2)c2ccccc2C1=O (stereo not given)	79	–	–	–	–
CCCCn1c(N)c(N(CC(C)C)C(=O)CC(NC(=O)c2ccccc2Cl)c2ccccc2)c(=O)[nH]c1=O (stereo not given)	·	–	·	·	–
COc1ccc(Cn2nnnc2C(c2ccccc2Cl)N2CCC(C(N)=O)CC2)cc1 (stereo not given)	–	–	–	–	–
C#CCOCCOCCOCCNc1nc(N2CCN(C(=O)CCCCCCCCCCNC(=O)[C@H]([C@@H](C)CC)n3cc(CCCCCN)nn3)CC2)nc(N2CCN(C(=O)CCCCCCCCCCNC(=O)[C@@H]([C@H](C)CC)n3cc(CCCCCN)nn3)CC2)n1	·	·	54.6	–	·
N#CC(C#N)=C(N)/C(C#N)=C/c1cc(O)c(O)c(O)c1	70.5	54.7	–	56.8	–
CC(=O)N1CCN(c2nnc(-c3ccccc3)c3ccccc23)CC1	–	–	–	–	–
C=C1CC(Cn2cc(Br)c(=O)[nH]c2=O)(c2ccc(-c3ccccc3)cc2)OC1=O (stereo not given)	·	42.8	·	·	84.1
CCOC1=C2[C@@H](CN(S(=O)(=O)c3ccc(C)cc3)[C@H]2c2ccccc2F)[C@H]2C(=O)N(C3CCCCC3)C(=O)[C@H]2C1	·	–	·	·	–
CCOC(=O)c1c(SCCN2CCCC2)n(-c2ccccc2)c(=S)n(-c2ccccc2)c1=O	105	88	·	·	–
Fc1ccc(Oc2nc(-c3ccccc3)nnc2C(F)(F)F)cc1	–	–	–	–	–
O=C(Nc1nnc(-c2cccs2)o1)c1cccc(C(F)(F)F)c1	–	43.8	–	–	–
Nc1sccc1C(=O)N1CCN(c2ccccc2)CC1	·	·	·	·	–
COCCCn1c(SCC(=O)O)nc2cc(OC)c(OC)cc2c1=N	–	–	–	–	–
CC1=NOC(=O)/C1=C\c1ccc(-c2ccc(Cl)cc2Cl)o1	–	–	35.1	–	–
COC(=O)C[C@H]1CC[C@@H](NC(=O)C2CC2)[C@@H](CO)O1	·	·	·	·	–
CCCCN(C)CCNC(=O)CN1C(=O)CSc2ccc(S(=O)(=O)N3CCOCC3)cc21	–	–	–	–	–
COC(=O)C[C@@H]1OC[C@H](C(C)C)N1S(=O)(=O)c1ccc(C)cc1	·	·	·	·	–
CCN1C/C(=C/c2cccc([N+](=O)[O-])c2)C(=O)/C(=C/c2cccc([N+](=O)[O-])c2)C1	62	–	·	·	–
CCOC(=O)C1=CCN(S(=O)(=O)c2ccc(C)cc2)C1c1ccc(Cl)cc1 (stereo not given)	·	–	·	·	–
Cc1ccc(NC(=S)Nc2ccc3cn[nH]c3c2)cc1C	–	–	–	–	–
CCOC(=O)CNC(=O)CSc1cc(C)nc2ccc(OC)cc12	–	–	–	–	–
NC(N)=N/N=C/c1cc([N+](=O)[O-])ccc1O	–	–	–	–	–
O=C(C(Cc1ccccc1)N1C(=O)C2C3C=CC(C3)C2C1=O)N1CCCCC1 (stereo not given)	108.1	–	–	–	–
